Measured values from PMC10937199 (ESMO Open, 2024).
Read-outs that look alike come from different tables or passages of the source.

Legend:
advanced solid tumors [1] = experiment: Best overall response per RECIST version 1.1, Part A; assay type: in vivo, human
advanced solid tumors [2] = experiment: Best overall response per RECIST version 1.1, Part FE; assay type: in vivo, human
[3] = Peposertib plasma pharmacokinetics, Part A; assay type: in vivo, human; settings: Parts A and B
[4] = Food effect on peposertib pharmacokinetics, Part FE; assay type: in vivo, human; settings: after a single dose, sampling did not cover tmax
advanced solid tumors [5] = experiment: Disease control by baseline PD-L1 and DNA-PK immunohistochemistry; assay type: in vivo, human
How it was run: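 Immunohistochemistry on pretreatment archival tumor tissue; in Parts A and B, fresh samples were taken when no archival tissue was available. DNA-PK staining was scored as an H-score combining prevalence and staining intensity, then related to disease control.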

[6] = system: patients with advanced solid tumors; settings: Part A
[7] = system: patients with advanced solid tumors; settings: Part B, 100-250 mg q.d.
[8] = 50-mg film-coated hot melt extrudate tablets; estimated; cited from earlier work

COc1ccc([C@@H](O)c2cc(-c3ncnc4cc(N5CCOCC5)ccc34)c(F)cc2Cl)nn1 [Peposertib]
Patients with complete response (CR) or partial response (PR) (advanced solid tumors [1]): no patients
Best overall response of stable disease (SD) or non-CR/non-PD (advanced solid tumors [1]; all dose levels): 17.2%
Best overall response of stable disease (SD) or non-CR/non-PD (advanced solid tumors [2]; all dose levels): 33.3%
Patients with a PR (advanced solid tumors [2]; all patients, response at 200 mg b.i.d.): one of nine
Peposertib exposure versus dose ([3]; across all dose levels after single or multiple (q.d. and b.i.d.) doses): generally proportional to the dose
Accumulation ([3]; after q.d. and b.i.d. dosing): Some accumulation was observed
Effect of food on peposertib Cmax [4]: food delayed peposertib Cmax
Patients with SD among PD-L1+ tumors (advanced solid tumors [5]; Part A): two of seven
Patients with SD among PD-L1− tumors (advanced solid tumors [5]; Part A): two of 17
Patients with SD among PD-L1+ tumors (advanced solid tumors [5]; Part B): two of seven
Patients with SD among PD-L1− tumors (advanced solid tumors [5]; Part B): three of nine
Association between DNA-PK H-score and disease control (advanced solid tumors [5]; Parts A, B and FE): No association
DLT by preferred term: Acute kidney injury ([6]; 100 mg b.i.d.): 0 n (%)
DLT by preferred term: Febrile neutropenia ([6]; 100 mg b.i.d.): 0 n (%)
DLT by preferred term: Neutropenia ([6]; 100 mg b.i.d.): 0 n (%)
DLT by preferred term: Neutrophil count decreased ([6]; 100 mg b.i.d.): 0 n (%)
DLT by preferred term: Pneumonitis ([6]; 100 mg b.i.d.): 0 n (%)
DLT by preferred term: Pyrexia ([6]; 100 mg b.i.d.): 0 n (%)
DLT by preferred term: Rash ([6]; 100 mg b.i.d.): 0 n (%)
DLTs per patient: 1 ([6]; 100 mg b.i.d.): 0 n (%)
DLTs per patient: 2 ([6]; 100 mg b.i.d.): 0 n (%)
DLTs per patient: ≥3 ([6]; 100 mg b.i.d.): 0 n (%)
Patients with DLT ([6]; 100 mg b.i.d.): 0 n (%)
DLT by preferred term: Acute kidney injury ([6]; 200 mg b.i.d.): 0 n (%)
DLT by preferred term: Febrile neutropenia ([6]; 200 mg b.i.d.): 0 n (%)
DLT by preferred term: Neutropenia ([6]; 200 mg b.i.d.): 0 n (%)
DLT by preferred term: Neutrophil count decreased ([6]; 200 mg b.i.d.): 0 n (%)
DLT by preferred term: Pneumonitis ([6]; 200 mg b.i.d.): 0 n (%)
DLT by preferred term: Pyrexia ([6]; 200 mg b.i.d.): 0 n (%)
DLT by preferred term: Rash ([6]; 200 mg b.i.d.): 0 n (%)
DLTs per patient: 1 ([6]; 200 mg b.i.d.): 0 n (%)
DLTs per patient: 2 ([6]; 200 mg b.i.d.): 0 n (%)
DLTs per patient: ≥3 ([6]; 200 mg b.i.d.): 0 n (%)
Patients with DLT ([6]; 200 mg b.i.d.): 0 n (%)
DLT by preferred term: Acute kidney injury ([6]; 250 mg b.i.d.): 0 n (%)
DLT by preferred term: Febrile neutropenia ([6]; 250 mg b.i.d.): 0 n (%)
DLT by preferred term: Neutropenia ([6]; 250 mg b.i.d.): 0 n (%)
DLT by preferred term: Neutrophil count decreased ([6]; 250 mg b.i.d.): 0 n (%)
DLT by preferred term: Pneumonitis ([6]; 250 mg b.i.d.): 1 (50.0) n (%)
DLT by preferred term: Pyrexia ([6]; 250 mg b.i.d.): 0 n (%)
DLT by preferred term: Rash ([6]; 250 mg b.i.d.): 0 n (%)
DLTs per patient: 1 ([6]; 250 mg b.i.d.): 1 (50.0) n (%)
DLTs per patient: 2 ([6]; 250 mg b.i.d.): 0 n (%)
DLTs per patient: ≥3 ([6]; 250 mg b.i.d.): 0 n (%)
Patients with DLT ([6]; 250 mg b.i.d.): 1 (50.0) n (%)
DLT by preferred term: Acute kidney injury ([6]; 300 mg b.i.d.): 0 n (%)
DLT by preferred term: Febrile neutropenia ([6]; 300 mg b.i.d.): 0 n (%)
DLT by preferred term: Neutropenia ([6]; 300 mg b.i.d.): 0 n (%)
DLT by preferred term: Neutrophil count decreased ([6]; 300 mg b.i.d.): 0 n (%)
DLT by preferred term: Pneumonitis ([6]; 300 mg b.i.d.): 1 (25.0) n (%)
DLT by preferred term: Pyrexia ([6]; 300 mg b.i.d.): 0 n (%)
DLT by preferred term: Rash ([6]; 300 mg b.i.d.): 0 n (%)
DLTs per patient: 1 ([6]; 300 mg b.i.d.): 1 (25.0) n (%)
DLTs per patient: 2 ([6]; 300 mg b.i.d.): 0 n (%)
DLTs per patient: ≥3 ([6]; 300 mg b.i.d.): 0 n (%)
Patients with DLT ([6]; 300 mg b.i.d.): 1 (25.0) n (%)
DLT by preferred term: Acute kidney injury ([6]; 400 mg b.i.d.): 1 (25.0) n (%)
DLT by preferred term: Febrile neutropenia ([6]; 400 mg b.i.d.): 1 (25.0) n (%)
DLT by preferred term: Neutropenia ([6]; 400 mg b.i.d.): 1 (25.0) n (%)
DLT by preferred term: Neutrophil count decreased ([6]; 400 mg b.i.d.): 1 (25.0) n (%)
DLT by preferred term: Pneumonitis ([6]; 400 mg b.i.d.): 0 n (%)
DLT by preferred term: Pyrexia ([6]; 400 mg b.i.d.): 1 (25.0) n (%)
DLT by preferred term: Rash ([6]; 400 mg b.i.d.): 1 (25.0) n (%)
DLTs per patient: 1 ([6]; 400 mg b.i.d.): 1 (25.0) n (%)
DLTs per patient: 2 ([6]; 400 mg b.i.d.): 1 (25.0) n (%)
DLTs per patient: ≥3 ([6]; 400 mg b.i.d.): 1 (25.0) n (%)
Patients with DLT ([6]; 400 mg b.i.d.): 3 (75.0) n (%)
DLT [7]: no DLT was reported
Increase in bioavailability versus capsules [8]: 75%
